Hits are enriched below; roughly 3.3% of the tested compounds scored in any of these assays.
HTR2A ag – mouse Htr2a agonists via beta-arrestin recruitment, primary screen, cell-based, luminescence | 5-hydroxytryptamine receptor 2A (Mus musculus), P35363 | CHO-K1 mHTR2A beta-arrestin complementation; percent of 30 µM serotonin response | activation, % at 7.6 µM | 0.66% of 360,000 active;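 active = activation above a run cutoff, the mean activation of all tested compounds plus 3 SD, cut at about 14% in these data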;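 note: 0% = plate median of compound wells and 100% = 30 µM serotonin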
Lipid droplet – inhibitors of hepatocyte lipid droplet formation, primary screen, imaging, high-throughput imaging, BODIPY stain. AML12 mouse hepatocytes, oleate lipid droplets. inhibition, % at 6.5 µM. 0.4% of 240,000 active. AID 1656, 2009;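 active = lipid droplet intensity inhibited by at least 50%, with more than 500 cells counted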
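Technique: fluorescence imaging, 20x objective, two fields per well / Assay system: AML12 hepatocytes (mouse) / Measure: % inhibition of lipid droplet signal / Doses: 6.5 µM single-point dosing / Incubation: overnight exposure / Reagent: 100 µM oleic acid challenge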
Arrestin-AP2 inh – inhibitors of beta-arrestin/AP2 binding, primary screen, biochemical, GPCR trafficking, flow cytometry. beta-arrestin 1 C-terminal peptide binding to AP2 beta2-adaptin appendage (human). FITC-arrestin peptide / GST-AP2 beads; AP2 beta2 appendage carries R879A mutation. inhibition, % at 10 µM. 0.31% of 340,000 active. AID 504490, 2011;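 active = inhibition above a set limit, near 3 SD of compounds lacking own fluorescence, cut at about 54% in these data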;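 note: plate controls were DMSO wells for no effect and 5 µM unlabelled arrestin peptide for full effect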
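system = GST-tagged AP2 beta2-adaptin appendage (R879A) on 4 µm glutathione beads | reagent = FITC-labelled arrestin peptide probe, 50 nM final | schedule = compound with beads 12 min RT, then probe 1 h RT | signal = HyperCyt-sampled flow cytometry, FL1 channel, ex 488/em 535 nm | read-out = percent response from loss of bead-bound FITC fluorescence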
HGIII-sPLA2 inh – human group III sPLA2 inhibitors, primary screen, biochemical, QFRET, BODIPY PC-A2 liposome substrate; inhibition, % at 12.2 µM; 0.56% of 370,000 active; QFRET BODIPY PC-A2 liposome hydrolysis, fluorescence;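 active = inhibition above mean plus 3 SD of compounds lying within the high and low control bounds, cut at about 19% in these data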;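 note: 0% = median of test compound wells and 100% = no enzyme DMSO wells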
Target sequence (Q9NZ20 whole entry, looked up): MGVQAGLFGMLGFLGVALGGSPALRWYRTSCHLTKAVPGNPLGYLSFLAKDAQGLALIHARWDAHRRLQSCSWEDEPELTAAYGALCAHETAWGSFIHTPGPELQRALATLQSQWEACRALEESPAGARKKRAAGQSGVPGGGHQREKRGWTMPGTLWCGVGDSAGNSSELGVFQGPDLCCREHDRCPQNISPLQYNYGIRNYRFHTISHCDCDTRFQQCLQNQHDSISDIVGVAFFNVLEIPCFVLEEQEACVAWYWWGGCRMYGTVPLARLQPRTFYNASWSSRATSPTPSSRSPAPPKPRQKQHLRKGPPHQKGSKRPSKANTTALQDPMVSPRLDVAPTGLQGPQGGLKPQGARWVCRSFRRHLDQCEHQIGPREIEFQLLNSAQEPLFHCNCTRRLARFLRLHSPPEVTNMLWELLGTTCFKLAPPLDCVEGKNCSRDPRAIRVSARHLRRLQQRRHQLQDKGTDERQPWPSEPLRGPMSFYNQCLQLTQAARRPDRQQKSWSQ
CendR NRP1 mod – modulators of CendR peptide binding to NRP-1, primary screen, biochemical, fluorescence polarization, uHTS; FAM-RPARPAR peptide binding to NRP-1; inhibition, % at 25 µM; Neuropilin-1 (Homo sapiens), O14786; 0.85% of 360,000 active;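 active = inhibition or corrected inhibition above about 18%, plus a signal ratio from 0.5 to 1.5, limit read from the data, passing the limit was not always enough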
M18AAP inhibitor – PfM18AAP inhibitors, malaria aminopeptidase, primary screen, biochemical, QFRET, recombinant enzyme | M18 aspartyl aminopeptidase (Plasmodium falciparum 3D7) | H-Glu-NHMec fluorogenic cleavage | inhibition, % at 7.35 µM | 1.2% of 290,000 active | AID 1822, 2009;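 active = inhibition above the campaign mean inhibition over all tested compounds plus 3 SD, cut at about 28% in these data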;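 note: 0% = plate median of test compound wells and 100% = 2 mM ZnCl2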
Starred values were filed as active, the others as inactive; x = no result given.

SMILES	HTR2A ag	Lipid droplet	Arrestin-AP2 inh	HGIII-sPLA2 inh	CendR NRP1 mod	M18AAP inhibitor
CC(C)n1c(=O)[nH]c2ccccc21	-6	x	-5	4	4	-11
C[C@H](O)[C@@H]1C(=O)N2CCc3c([nH]c4ccccc34)[C@@H]2C[C@@H]1N(C)S(=O)(=O)c1ccccc1	4	x	x	-13	-20	x
CCOC(=O)c1csc(NC(=O)c2ccc3c(c2)OCCO3)n1	6	8	2	x	29*	6
Cc1cccc(-c2ccc3[nH]c4c(c3c2)CCN2C[C@H]3[C@H](C)ON(C)[C@H]3C[C@@H]42)c1	8	x	x	-9	-10	x
Cc1c[nH]c2cccc(-c3ccc4c(c3)OCO4)c12	x	x	x	3	x	x
CCOc1ccc(C(=O)COC(=O)c2nn(CC)c(=O)c3ccccc23)cc1	-7	x	-37	-1	19*	x
CCOc1ccc(C(c2c(C)[nH][nH]c2=O)c2c(C)[nH][nH]c2=O)cc1OC	-2	x	24	-14	2	27
CCOC1=C2CN(S(=O)(=O)c3ccc(C)cc3)[C@H](c3cccc4ccccc34)C[C@H]2[C@H]2C(=O)N(c3ccccc3)C(=O)[C@H]2C1	2	x	x	-9	-1	x
Cc1ccc(CNS(=O)(=O)c2ccc(-c3cnc(C4CC4)o3)cc2)cc1	-5	14	-3	-12	21*	-13
O=C(Nc1ccc(NC(=S)NC(=O)c2cccs2)cc1)c1ccccc1	-3	0	2	15	7	1
C[C@]12CC[C@@H]3c4cc(O)c(O)cc4CC[C@H]3[C@@H]1CC[C@@H]2O	1	-7	33	-17	-1	67*
Cc1oc(-c2ccc(Cl)cc2)cc1C(=O)O	3	18	-17	-6	44*	3
CCCCCCCCN1C(=O)[C@@H](CC(=O)NCCCN2CCCC2=O)C[C@@]2(C(=O)OC)C1=C[C@H](C(C)(C)C)O[C@@H]2C	x	x	x	-11	x	x
COCCNC(=S)N(CCc1c(C)[nH]c2ccc(F)cc12)Cc1cccs1	5	-1	8	-24	32*	-12
O=C(O)C1CCN(S(=O)(=O)Cc2ccccc2)CC1	-1	20	0	1	1	5
COc1ccc(C(=O)N2CCC2(C)C(=O)O)cc1F (stereo not drawn)	-4	x	x	15	1	x
Cc1ccc(NS(=O)(=O)c2c(C(=O)N3CCCCCC3)c(C)n(C)c2C)c(C)c1	6	1	42	-8	26*	-11
CCCCN(CCCC)c1ncnc2nc[nH]c12	-2	-2	-7	0	22*	1
Cn1c(NC(=O)c2ccc(F)c(F)c2)cc(=O)n(C)c1=O	-2	5	-8	2	0	-15
Cc1ccc(C(=O)COC(=O)CN2C(=O)C3C4CCC(C4)C3C2=O)cc1C (stereo not drawn)	-3	2	-8	-4	24*	2
Cc1cccc(NC(=O)c2sc3nc(N)c(C#N)cc3c2N)c1	3	12	5	10	-16	28*
O=C(c1ccncc1)N(Cc1cc2ccccc2[nH]c1=O)C1CCCCC1	-1	6	-6	4	4	8
Cc1cccc(CSc2nnc(-c3cnccn3)n2C)c1	0	2	-7	10	38*	2
C/C(=N\Nc1ccccn1)c1ccc(S(=O)(=O)NCc2ccco2)cc1	-2	3	31	-10	-3	-3
Cc1cc(N2CCN(C/C=C/c3ccccc3)CC2)n2ncnc2n1	0	x	-57	9	-5	-10
SMILES	HTR2A ag	Lipid droplet	Arrestin-AP2 inh	HGIII-sPLA2 inh	CendR NRP1 mod	M18AAP inhibitor
Cc1ccc(C)c(C2NC(=O)c3ccccc3N2)c1 (stereo not drawn)	4	-24	1	2	17	0
Cc1cnccc1CNC(=O)CC1C(=O)NCCN1CC(C)(C)C (stereo not drawn)	3	4	-19	0	26*	-2
CCN1CCN(S(=O)(=O)c2ccc(Cl)c(C(=O)NC3CCCC3)c2)CC1	2	x	27	-2	8	x
Cn1c(=O)c2c(ncn2CC(COCc2ccccc2)OCc2ccccc2)n(C)c1=O (stereo not drawn)	5	-20	-6	3	30*	-2
Cc1ccc(Nc2c([N+](=O)[O-])ccc3nonc23)cc1C	11	-7	11	7	-1	2
COc1cc(/C=C2/SC(=S)N(c3c(C)n(C)n(-c4ccccc4)c3=O)C2=O)ccc1O	-4	-1	4	-3	-126	33*
CNc1ccc(C=C2C=Cc3ccccc32)cc1	-9	x	-1	25*	-8	x
CCN(CC)C(=O)CC[C@@H]1CC[C@]2(CCCN(Cc3cccs3)C2)O1	x	x	x	4	x	x
COc1cc2c(-c3ccccc3O)nc3c(c(C)nn3-c3ccccc3)c2cc1OC	3	11	6	1	33*	-1
Cc1cc(O)c(CN(C)C)c2c1C(=O)/C(=C/c1ccco1)O2	-3	7	-3	-11	0	31*
CC(C)(C)c1ccc(S(=O)(=O)NC(=O)C2(C)CCN2C(=O)Cc2ccccc2Cl)cc1 (stereo not drawn)	7	x	x	-5	3	x
O=C(O)CCC(=O)NCCc1cccc(Cl)c1	2	-21	1	1	-8	0
CC(=O)Oc1ccc(C23c4ccccc4C2(OC(C)=O)c2cc(OC(C)=O)ccc23)cc1 (stereo not drawn)	-4	x	-17	-10	10	x
CCOc1cc(C(=O)NCCN2CCOCC2)cc(OCC)c1OCC	-2	-2	5	3	26*	-4
CC(=O)c1ccc(OCC(=O)Nc2nnc(C3CC3)s2)cc1	4	x	x	5	29*	x
O=C(CCNC(=O)c1ccccc1)NCc1ccccc1F	8	x	16	1	12	x
COc1ccc(OCCCC(=O)N2CCCc3ccccc32)cc1	-7	0	6	2	7	-2
COc1cccc(-c2cc3onc(-c4ccccc4)c3c(=O)n2C)c1	2	x	-6	8	18*	x
O=S(=O)(NCc1csc(-c2cccs2)n1)c1cccs1	-7	x	9	-1	35*	0
CCc1nc2c(OCc3cccc(Cl)c3)cccn2c1N(C)C(=O)Nc1ccccc1OC	1	x	x	-5	-9	x

Source: PubChem
